In brackets after ≈: the same amount, converted by molar mass.
Key:
[1] = test system: Rattus norvegicus; test: Secretion of phospholipid in Bile Fistula rats after the iv administration of compound, expressed as the residual secretion rate i; format: ADME, organism-based; details: in vivo
Procedure, shortened: (§1)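 Male Sprague-Dawley rats (300-330 g), urethane-anesthetized, bile duct cannulated. After 1 h baseline, sodium salt infused via femoral vein at 10 μmol/min/kg for 1 h; bile collected at 15-min intervals for 3 h. Flow measured gravimetrically; bile acids, cholesterol and phospholipid measured enzymatically. Smax and Tmax read from secretion-time plots; Rs is the rate at hour 3. Mean ± SD, n=6.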

[2] = test system: Rattus norvegicus; test: Secretion of cholesterol in Bile Fistula rats after the iv administration of compound, expressed as the maximum secretion rate i; format: ADME, organism-based; details: in vivo; procedure, shortened: as §1
[3] = test system: Rattus norvegicus; test: Bile flow in Bile Fistula rats after iv coinfusion of TCDCA and compound.; format: ADME, organism-based; details: in vivo
Procedure, shortened: (§2)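 Bile fistula Sprague-Dawley rats (200-250 g). TCDCA and test bile acid given as sodium salts, coinfused via jugular vein, each at 8 μmol/min/kg for 1 h. Bile collected at 30-min intervals for 3 h. Calcium, ALP and LDH in bile measured enzymatically; bile acid composition by HPLC (65% methanol, 15 mM ammonium acetate, pH 5.4). Mean ± SD.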

[4] = Critical Micellar concentration was determined; format: ADME
Procedure, shortened: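 Measured in water from surface tension, using the maximum bubble-pressure method.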

[5] = test system: Rattus norvegicus; test: Secretion of Bile in Bile Fistula rats after the iv administration of compound, expressed as the maximum secretion rate; format: ADME, organism-based; details: in vivo; procedure, shortened: as §1
[6] = Acidity constant was determined; format: ADME
[7] = test system: Rattus norvegicus; test: Lactate dehydrogenase in Bile Fistula rats after iv coinfusion of TCDCA and compound.; format: ADME, organism-based; details: in vivo; procedure, shortened: as §2
[8] = test system: Rattus norvegicus; test: Secretion of Bile acids in Bile Fistula rats after the iv administration of compound, expressed as the maximum secretion rate i; format: ADME, organism-based; details: in vivo; procedure, shortened: as §1
[9] = test system: Rattus norvegicus; test: Secretion of cholesterol in Bile Fistula rats after the iv administration of compound, expressed as the residual secretion rate; format: ADME, organism-based; details: in vivo; procedure, shortened: as §1
[10] = test system: Rattus norvegicus; test: Secretion of Bile acids in Bile Fistula rats after the iv administration of compound, expressed as the residual secretion rate; format: ADME, organism-based; details: in vivo; procedure, shortened: as §1
[11] = test system: Rattus norvegicus; test: Secretion of Bile in Bile Fistula rats after the iv administration of compound, expressed as the residual secretion rate i; format: ADME, organism-based; details: in vivo; procedure, shortened: as §1
[12] = Relative lipophilicity was determined; format: physicochemical; details: C-18 reverse phase HPLC
Procedure, shortened: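 C-18 reverse-phase HPLC run isocratically at 0.9 mL/min. Mobile phase 65% (v/v) aqueous methanol with 2 mM ammonium acetate, pH 7, so that all bile acids are fully ionized.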

[13] = test system: Rattus norvegicus; test: Alkaline phosphatase in Bile Fistula rats after iv coinfusion of TCDCA and compound.; format: ADME, organism-based; details: in vivo; procedure, shortened: as §2
[14] = test system: Rattus norvegicus; test: Maximum biliary secretion rate of TCDCA after iv coinfusion in Bile fistula rats.; format: ADME, organism-based; details: in vivo; procedure, shortened: as §2
[15] = Water solubility was determined; format: ADME; details: read-out: WS
Procedure, shortened: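 Protonated form; measured on saturated solutions at pH 1.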

[16] = test system: Rattus norvegicus; test: Calcium output in Bile Fistula rats after iv coinfusion of TCDCA and compound.; format: ADME, organism-based; details: in vivo; procedure, shortened: as §2
[17] = test system: Rattus norvegicus; test: Secretion of phospholipid in Bile Fistula rats after the iv administration of compound, expressed as the maximum secretion rate i; format: ADME, organism-based; details: in vivo; procedure, shortened: as §1
[18] = test system: Rattus norvegicus; test: Maximum biliary secretion rate of bile acids after iv coinfusion in Bile fistula rats.; format: ADME, organism-based; details: in vivo; procedure, shortened: as §2
[19] = The compound was incubated with human stools and tested for determining the stability towards C-24 Deamination; format: ADME, organism-based; details: in the assay text read “7-dehydroxylation” for “C-24 Deamination”
Procedure, shortened: (§3)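 Homogenized fresh human stool (500 mg) in 5 mL chopped meat-glucose medium; bile acid added at 0.05 mM final; 37 °C. Sampled at 0–72 h and stopped with 30% KOH. Bile acids recovered by C-18 solid-phase extraction, then analyzed by TLC and by HPLC with 75% methanol/15 mM ammonium acetate, pH 5.4.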

[20] = Critical micellar pH was determined
Procedure, shortened: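 20 mL of 50 mM bile salt solution titrated with 0.1 M HCl. CMpH is taken as the pH at which precipitate of the protonated form is first seen by turbidity at 500 nm. Confirmed by back-titration with 0.1 M NaOH until the suspension clears.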

[21] = Partition coefficient (logP); format: physicochemical; details: octanol/water
Procedure, shortened: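 Octanol/water partition coefficient of the protonated species, calculated rather than measured.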

[22] = test system: cholylglycine hydrolase; test: The compound was incubated with cholylglycine hydrolase and tested for determining the stability towards C-24 Deamination; format: ADME; details: cholylglycine hydrolase
[23] = The compound was incubated with human stools and tested for determining the stability towards 7-dehydroxylation; format: ADME, organism-based; procedure, shortened: as §3
[24] = The compound was incubated with human stools and tested for determining the stability towards 7 dehydroxylation; format: ADME

Row | SMILES | Rs [1] [µM/min/kg] | Smax [2] [nM/min/kg] | Smax [3] [mL/h/kg] | CMC [4] [mM] | Smax [5] [mL/h/kg] | pKa [6] | [LDH]max [7] [UI l-1] | Smax [8] [µM/min/kg] | Rs [9] [nM/min/kg] | Rs [10] [µM/min/kg] | Rs [11] [mL/h/kg] | rK [12] | [ALP]max [13] [IU/L] | Smax [14] [µM/min/kg] | solubility [15] [µM] | Smax [16] | Smax [17] [µM/min/kg] | Smax [18] [µM/min/kg] | CMpH [20] | half-life [22] [h] | other results
1 | CC(CCC(=O)N1CCC[C@@H]1C(=O)O)C1CC[C@H]2[C@@H]3C[C@H](O)C4C[C@H](O)CC[C@]4(C)[C@H]3CC[C@]12C (stereo not given in full) | 0.21 | 60 | 4.98 | 25 | 4.02 | 3.9 | 95 | 5.7 | 46 | 1.4 | 2.82 | 0.94 | 57 | 3.88 | 52 (≈ 25.5 µg/mL) | 0.42 µM/min/kg | 0.34 | 3.02 | 6.6 | > 72 | half-life [19]: > 72 h; logP [21]: 4.41
2 | C[C@H](CCC(=O)NCCS(=O)(=O)O)[C@H]1CC[C@H]2[C@@H]3[C@H](O)C[C@@H]4C[C@H](O)CC[C@]4(C)[C@H]3C[C@H](O)[C@]12C [TAUROCHOLIC ACID] | – | – | – | – | – | – | – | – | – | – | – | – | – | – | – | – | – | – | – | 4 | half-life [24]: 6 h
3 | CC(CCC(=O)NCC(=O)O)C1CC[C@H]2[C@@H]3C[C@H](O)C4C[C@H](O)CCC4(C)[C@H]3CCC12C (stereo not given in full) | – | – | – | – | – | – | – | – | – | – | – | – | – | – | – | – | – | – | – | 5 | –
4 | CC(CCC(=O)N1CCC[C@@H]1C(=O)O)C1CC[C@H]2[C@@H]3[C@@H](O)CC4C[C@H](O)CC[C@]4(C)[C@H]3CC[C@]12C (stereo not given in full) | 0.11 | 55 | 5.16 | 15 | 5.4 | 3.9 | 16 | 6 | 31 | 0.9 | 3 | 1.25 | 32 | 5.43 | 113 (≈ 55.3 µg/mL) | 0.42 µmol/min/kg | 0.28 | 3.22 | 6 | > 72 | half-life [23]: > 72 h; logP [21]: 5.83

Now from value to compound, other results behind:

Row | Rs [1] [µM/min/kg] | Smax [2] [nM/min/kg] | Smax [3] [mL/h/kg] | CMC [4] [mM] | Smax [5] [mL/h/kg] | pKa [6] | [LDH]max [7] [UI l-1] | Smax [8] [µM/min/kg] | Rs [9] [nM/min/kg] | Rs [10] [µM/min/kg] | Rs [11] [mL/h/kg] | rK [12] | [ALP]max [13] [IU/L] | Smax [14] [µM/min/kg] | solubility [15] [µM] | Smax [16] | Smax [17] [µM/min/kg] | Smax [18] [µM/min/kg] | CMpH [20] | half-life [22] [h] | SMILES | other results
5 | 0.12 | 28 | 5.04 | 29 | 5.4 | 3.5 | 14 | 11.1 | 12 | 0.8 | 2.64 | 0.7 | 30 | 6.96 | 30 (≈ 15.6 µg/mL) | 0.71 µM/min/kg | 0.28 | 4.67 | 6.5 | > 72 | CO[C@H]1C[C@H](C(=O)O)N(C(=O)CCC(C)C2CC[C@H]3[C@@H]4[C@@H](O)CC5C[C@H](O)CC[C@]5(C)[C@H]4CC[C@]23C)C1 (stereo not given in full) | half-life [23]: > 72 h; logP [21]: 3.86
6 | 0.12 | 68 | 5.4 | 10 | 5.82 | 3.1 | 10 | 6.3 | 31 | 0.9 | 2.76 | 0.6 | 31 | 4.98 | 250 (≈ 126 µg/mL) | 0.37 µM/min/kg | 0.25 | 3.27 | 4.7 | > 72 | CC(CCC(=O)N1C[C@@H](O)C[C@@H]1C(=O)O)C1CC[C@H]2[C@@H]3[C@@H](O)CC4C[C@H](O)CC[C@]4(C)[C@H]3CC[C@]12C (stereo not given in full) | half-life [23]: > 72 h; logP [21]: 3.59
7 | 0.26 | 52 | 6 | 30 | 3.6 | 3.9 | 48 | 6 | 23 | 1.8 | 2.28 | 0.85 | 34 | 5.07 | 60 (≈ 30.3 µg/mL) | 0.39 µM/min/kg | 0.28 | 3.41 | 6.6 | > 72 | CC(CCC(=O)N1CCC[C@@H]1C(=O)O)C1CC[C@H]2[C@@H]3[C@H](O)[C@H](O)C4C[C@H](O)CC[C@]4(C)[C@H]3CC[C@]12C (stereo not given in full) | half-life [19]: > 72 h; logP [21]: 3.71
8 | 0.09 | 52 | 5.82 | 7 | 3.9 | 3.9 | 71 | 7.9 | 28 | 1.6 | 3.06 | 0.92 | 30 | 3.64 | 59 (≈ 28.9 µg/mL) | 0.38 µM/min/kg | 0.2 | 2.07 | 6 | > 72 | CC(CCC(=O)N1CCC[C@H]1C(=O)O)C1CC[C@H]2[C@@H]3[C@@H](O)CC4C[C@H](O)CC[C@]4(C)[C@H]3CC[C@]12C (stereo not given in full) | half-life [23]: > 72 h; logP [21]: 4.41
